# Measured values from different studies.
# Protocols differ between the studies behind these lines.
# DRD2: D(2) dopamine receptor (DRD2, Homo sapiens, UniProt P14416)
# MCU: Calcium uniporter protein, mitochondrial (MCU, Homo sapiens, UniProt Q8NE86)
# MTOR: Serine/threonine-protein kinase mTOR (MTOR, Homo sapiens, UniProt P42345)
Structure (SMILES),target,read-out,mode,method,pH,setting,IC50 [nM]
C[C@H](N)Cn1ncc2ccc3c(c21)CCCO3,DRD2,ligand displacement,,radioligand,,,> 100000
O=S(=O)([O-])[O-].[Cu+2],"Delta-aminolevulinic acid dehydratase (Homo sapiens, UniProt P13716, C162A/K59N)",enzyme activity,inhibitor,absorbance,pH 8,,2200
N.N.N.N.N.N.N.N.O=C(O)c1cccc1.O=C(O)c1cccc1.[Fe+2].[Fe+2].[N-3].[Ru+4].[Ru+4].c1cccc1.c1cccc1,MCU,transporter uptake,inhibitor,,,,10.5
COc1ccc(C(=O)O)cc1S(=O)(=O)Nc1ccc(C(F)(F)F)cc1N1CCCCC1,"Endoplasmic reticulum aminopeptidase 2 (ERAP2, Homo sapiens, UniProt Q6P179, K392N)",enzyme activity,inhibitor,fluorescence,,,27000
Cc1ccc(-c2ncn(-c3ccc(Nc4nccc(-c5cccc(N6CCOCC6)c5)n4)cc3)n2)cn1,"Mitogen-activated protein kinase 8 (MAPK8, Homo sapiens, UniProt P45983)",enzyme activity,inhibitor,,,,67
N#CC(C#N)=Cc1cc(C(=O)CCl)c[nH]1,"Epidermal growth factor receptor (EGFR, Homo sapiens, UniProt P00533)",enzyme activity,inhibitor,mobility shift,,,13000
COc1ccc2[nH]cc(CN3CCC(O)(c4ccc(SC)cc4)CC3)c2c1,DRD2,ion current,,,,,250
CC(C)C[C@H](NC(=O)[C@H](Cc1ccccc1)NC(=O)[C@H](Cc1ccc(O)cc1)NC(=O)CNC(=O)[C@H](CCCCN)NC(=O)[C@H](CO)NC(=O)[C@H](CCC(N)=O)NC(=O)CNC(=O)[C@@H](NC(=O)[C@H](CO)NC(=O)[C@@H]1CCCN1C(=O)[C@H](CO)NC(=O)[C@H](CCC(N)=O)NC(=O)[C@H](Cc1ccc(O)cc1)NC(=O)[C@H](CCC(=O)O)NC(=O)[C@H](C)NC(=O)[C@H](CCCCN)NC(=O)[C@@H](N)Cc1ccccc1)C(C)C)C(=O)N[C@@H](Cc1ccccc1)C(=O)N[C@@H](CCCNC(=N)N)C(=O)N1CCC[C@H]1C(=O)N[C@@H](CCCNC(=N)N)C(=O)N[C@@H](CC(N)=O)C(N)=O,"Neuromedin-U receptor 2 (Mus musculus, UniProt Q8BZ39)",ligand displacement,,radioligand,,cell membranes,0.03
NCCN.NCCN.NCCN.[Co+3],MCU,transporter uptake,inhibitor,,,,76
Nc1ncc(-c2nc(N3CCOCC3)nc(N3CCOCC3)n2)c(C(F)F)n1,MTOR,ligand displacement,,TR-FRET,,,49.9
C1CNCN2CNCCNCN(CN1)CNCCNC2.[Co+3],MCU,transporter uptake,inhibitor,,,,131
CC(=O)Oc1ccc(-c2coc3c4c(c(CC=C(C)C)c(OC(C)=O)c3c2=O)OC(C)(C)C=C4)cc1OC(C)=O,MTOR,enzyme activity,inhibitor,ELISA,,,6200
